# Source: ChEMBL document CHEMBL1148140, “Isolation of streptonigrin and its novel derivative from Micromonospora as inducing agents of p53-dependent cell apoptosis” (J Nat Prod, 2002)
# Activity calls are given as the source filed them. The calls are words filed in the database; no cut-off is given here.
# What was measured:
# SH-SY5Y [1] = assay: Cytotoxicity against human wild type SH-SY5Y cells upto 100 uM; type: functional, cell-based
# In short: (§1)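 Viability by MTS tetrazolium reduction. Neuroblastoma SH-SY5Y and SH-SY5Y-5.6 lines (HA-tagged 91-aa mini p53) were seeded the day before at 10⁵ cells/mL in RPMI with hygromycin 0.1 mg/mL. Exposure was 24 h; MTS was added at hour 20 (final 0.04 mg/well) for 4 h at 37 °C. Dose-response was run on reproducible hits.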
# SH-SY5Y [2] = assay: Cytotoxicity against human SH-SY5Y cells overexpressing dominant negative mutant of p53 upto 100 uM; type: functional, cell-based; in short: as §1
# SH-SY5Y [3] = assay: Cytotoxicity against human SH-SY5Y cells overexpressing dominant negative mutant of p53; type: functional, cell-based; in short: as §1
# SH-SY5Y [4] = assay: Cytotoxicity against human wild type SH-SY5Y cells; type: functional, cell-based; in short: as §1
# SH-SY5Y [5] = assay: Induction of apoptosis in human SH-SY5Y cells assessed as nuclear accumulation of p53; type: functional, cell-based
# SH-SY5Y [6] = assay: Selectivity ratio of IC50 for human SH-SY5Y cells overexpressing dominant negative mutant of p53 to IC50 for human wild type SH-SY5Y cells; type: functional
# SH-SY5Y [7] = assay: Induction of apoptosis in human SH-SY5Y cells assessed as DNA ladder activity; type: functional, cell-based
Compound,Activity (SH-SY5Y [1]),Activity (SH-SY5Y [2]),IC50 (SH-SY5Y [3]) [µM],IC50 (SH-SY5Y [4]) [µM],Activity (SH-SY5Y [5]),Ratio IC50 (SH-SY5Y [6]),Activity (SH-SY5Y [7])
CC(C)/C=c1\[nH]c(=O)/c(=C/c2ccccc2)[nH]c1=O,inactive,inactive,,,,,
C[C@H]1CNCCN1S(=O)(=O)c1cccc2cnccc12,,,80,40,,,
COC1=C(N)C(=O)c2nc(-c3nc(C(=O)O)c(C)c(-c4ccc(OC)c(OC)c4O)c3N)ccc2C1=O [STREPTONIGRIN],,,4.6,0.05,Active,92,Active
COC1=C(NC(C)C(C)=O)C(=O)c2nc(-c3nc(C(=O)O)c(C)c(-c4ccc(OC)c(OC)c4O)c3N)ccc2C1=O (stereo not drawn),,,75,0.9,,,
CC(C)/C=c1\c(=O)[nH]/c(=C\c2ccccc2)c(=O)n1C,inactive,inactive,,,,,
